Screening results deposited in PubChem by Johns Hopkins Ion Channel Center.
RGS4 pot – RGS4 potentiators or activators, primary screen, cell-based, HEK293 M3R inducible RGS4, calcium flux | carbachol calcium flux Fluo4; stronger effect = lower value | B-score at 10 µM | 310,000 compounds, 0.92% hits;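 active means B-score of the integrated calcium signal more than 4 SD below the library mean, with starting fluorescence not abnormally high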;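 further: negative B-score means reduced calcium response which marks RGS4 activation or potentiation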
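Material: M3R-expressing HEK293 line, RGS4 induced by doxycycline | Schedule: Overnight RGS4 induction, 30 min dye load 37 °C, 20 min compound RT | Measured by: Fluo4 fluorescence kinetic imaging of calcium | Read-out: Integrated calcium ratio converted to B score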
MrgX1 PAM – positive allosteric modulators of MrgX1, primary screen, HEK293 cells, Fluo-4 calcium flux | B-score at 10 µM | Mas-related G-protein coupled receptor member X1 (Homo sapiens), Q96LB2 | FDSS; stronger effect = higher value | AID 588675, 2011 | 310,000 compounds, 0.63% hits;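 active means plate-corrected calcium response at least 3 library SD above typical, normal starting fluorescence, not activating the receptor alone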;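 further: compound read alongside a low EC10 to EC30 dose of BAM8-22 agonist; peak minus trough fluorescence over baseline measured at the second addition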
Target sequence (Q96LB2 whole entry, looked up): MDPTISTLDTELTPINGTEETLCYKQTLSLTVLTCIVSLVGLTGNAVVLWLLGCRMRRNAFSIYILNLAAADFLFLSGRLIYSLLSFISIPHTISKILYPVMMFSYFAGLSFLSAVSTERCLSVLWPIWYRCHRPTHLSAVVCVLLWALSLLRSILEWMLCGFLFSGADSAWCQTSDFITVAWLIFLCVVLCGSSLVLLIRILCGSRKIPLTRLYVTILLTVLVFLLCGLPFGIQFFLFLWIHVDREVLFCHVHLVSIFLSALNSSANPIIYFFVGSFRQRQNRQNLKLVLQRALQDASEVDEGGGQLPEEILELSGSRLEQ
RGS4 block – RGS4 inhibitors, primary screen, cell-based, HEK293 M3R inducible RGS4, calcium flux | Regulator of G-protein signaling 4 (Homo sapiens), P49798 | Fluo-4 calcium flux; stronger effect = higher value; triggered by carbachol at its EC20 | B-score at 10 µM | 310,000 compounds, 0.45% hits;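 active means B-score, a plate-corrected calcium signal, over three deviations above library mean, with baseline fluorescence within five deviations of library mean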;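 further: RGS4 expression induced by doxycycline in cells with stable M3 receptor; B-score is computed from the integrated fluorescence ratio over baseline after carbachol; higher B-score means a larger calcium signal and so more RGS4 inhibition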
Target sequence (P49798 whole entry, looked up): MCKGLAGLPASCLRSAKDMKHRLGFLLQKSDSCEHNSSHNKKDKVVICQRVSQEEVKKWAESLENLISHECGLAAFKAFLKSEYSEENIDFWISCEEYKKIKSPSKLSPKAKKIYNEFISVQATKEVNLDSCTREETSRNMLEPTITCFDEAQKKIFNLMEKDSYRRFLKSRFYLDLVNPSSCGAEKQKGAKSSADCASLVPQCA
MrgX1 ag – agonists of human MrgX1 receptor, primary screen, HEK293 cells, Fluo-4 calcium flux. Mas-related G-protein coupled receptor member X1 (Homo sapiens), Q96LB2. Fluo-4 calcium fluorescence, agonist mode; stronger effect = higher value. B-score at 10 µM. 310,000 compounds, 0.44% hits;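 active means calcium response B-score plate-corrected fluorescence ratio at least 3 library SD, with starting fluorescence B-score inside 5 SD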
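Test system: HEK293 cells stably expressing human MrgX1 receptor; amount: 15,000 cells per well; doses: compound delivered in addition one of three; times: overnight plating before 1 h dye loading; detection: Fluo-4 NW calcium-flux fluorescence, kinetic read; read-out basis: B-scored fluorescence response ratio; controls: positive and negative controls per plate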
MrgX1 antag – antagonists of human MrgX1 receptor, primary screen, HEK293 cells, Fluo-4 calcium flux. 310,000 compounds, 1.3% hits. BAM8-22 antagonism; stronger effect = lower value. B-score at 10 µM;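 active means calcium-response B-score plate-corrected more than 3 library SD below zero, starting fluorescence within 5 deviations, no agonist response on first addition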;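 further: peak minus trough fluorescence over baseline after final BAM8-22 challenge near maximal dose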
MrgX1 ag confirm – MrgX1 receptor agonists, duplicate retest, confirmation, HEK293 cells, Fluo-4 calcium flux | activation, % at 10 µM | shares compounds with MrgX1 ag | 600 compounds, 78% hits | Fluo-4 calcium fluorescence, FDSS;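 active means calcium signal rise, corrected for plate position, at least 3 library SD high, with starting brightness within 5 such deviations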
HEK293 Ca flux – nonspecific calcium signal in parental HEK293, confirmation, counter-screen for MrgX1 antagonist project, parental HEK293 cells, Fluo-4 calcium flux; AID 624111, 2012; 4,000 compounds, 2% hits; Fluo-4 calcium fluorescence, FDSS; fluorescence ratio F(max-min)/F0 at 10 µM; shares compounds with MrgX1 antag;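 active means duplicate-averaged calcium fluorescence ratio at least three times the standard deviation of buffer wells, a nonspecific response in parental cells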
HEK293 Ca counter – calcium response in parental HEK293 cells, primary screen, counter-screen for MrgX1 allosteric activator project, cell-based, Fluo-4 calcium flux, duplicate; 4,000 compounds, 0.4% hits; Fluo-4 fluorescence ratio; stronger effect = higher value; fluorescence ratio F(max-min)/F0 at 10 µM; shares compounds with MrgX1 antag;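 active means calcium fluorescence ratio, averaged over duplicates, at least 3 SD of the buffer-well ratio, meaning a nonspecific response in receptor-free cells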;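 further: untransfected parental HEK293 lacking MrgX1 used as counterscreen for MrgX1 allosteric activators; fluorescence change taken during the second addition on a kinetic imager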
HEK293 Ca cntr2 – calcium response in parental HEK293 cells, primary screen, counter-screen for MrgX1 agonist project, cell-based, Fluo-4 calcium flux, duplicate, agonist mode; shares compounds with MrgX1 antag; Fluo-4 calcium fluorescence (FDSS); stronger effect = higher value; fluorescence ratio F(max-min)/F0 at 10 µM; 4,000 compounds, 8.7% hits; AID 624115, 2012;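 active means calcium fluorescence ratio at least three times the spread of buffer wells, meaning a non-specific response in parental cells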
Numbers stand for hits. In the library only some 3.5% were active in any assay of this set; here they are far more common.

Screening O=C1NC(=S)N/C1=C/c1ccc2c(c1)OCO2 returned RGS4 pot inactive, MrgX1 PAM inactive, RGS4 block inactive, MrgX1 ag inactive and MrgX1 antag inactive.
`Cc1ccc(CNS(=O)(=O)c2ccc3c(c2)NC(=O)CS3)cc1` gave RGS4 pot inactive, MrgX1 PAM inactive, RGS4 block inactive, MrgX1 ag inactive and MrgX1 antag inactive.
`COc1ccccc1C(=O)NCC1(c2ccccc2)CCCC1` gave RGS4 pot inactive, MrgX1 PAM inactive, RGS4 block inactive, MrgX1 ag inactive and MrgX1 antag inactive.
N#Cc1nc(Cc2ccccc2)oc1NCc1ccccc1 was read as RGS4 pot inactive, MrgX1 PAM inactive, RGS4 block inactive, MrgX1 ag 31, MrgX1 antag inactive, MrgX1 ag confirm 108%, HEK293 Ca flux inactive, HEK293 Ca counter inactive and HEK293 Ca cntr2 inactive.
For CN(C)S(=O)(=O)c1cccc(-n2sc3ccccc3c2=O)c1 the results were MrgX1 PAM inactive, MrgX1 ag 36.7, MrgX1 antag inactive, MrgX1 ag confirm 225.1%, HEK293 Ca flux inactive, HEK293 Ca counter inactive and HEK293 Ca cntr2 49.7.
Screening O=C(Nc1ccccc1)c1ccc(NC(=O)C2CC2)cc1 returned RGS4 pot inactive, MrgX1 PAM inactive, RGS4 block inactive, MrgX1 ag inactive and MrgX1 antag inactive.
O=C(C1CCN(C2CCN(CC3CC=CCC3)CC2)CC1)N1CCOCC1 (stereo unspecified) was read as RGS4 pot inactive, MrgX1 PAM inactive, RGS4 block inactive, MrgX1 ag inactive and MrgX1 antag inactive.
`Cc1[nH]nc2c1C(c1ccc(-c3ccc(Cl)cc3)o1)C(C#N)=C(N)O2` (stereo unspecified) gave RGS4 pot inactive, MrgX1 PAM inactive, RGS4 block inactive, MrgX1 ag 33.8, MrgX1 antag inactive, MrgX1 ag confirm inactive, HEK293 Ca flux inactive, HEK293 Ca counter inactive and HEK293 Ca cntr2 inactive.
Screening O=C(Cc1ccc(Cl)cc1)NNC(=S)NC(=O)c1cccs1 returned RGS4 pot inactive, MrgX1 PAM inactive, RGS4 block inactive, MrgX1 ag 122, MrgX1 antag inactive, MrgX1 ag confirm 315.6%, HEK293 Ca flux inactive, HEK293 Ca counter inactive and HEK293 Ca cntr2 67.7.
CC(C)Nc1nc2nonc2nc1Nc1ccccc1 was read as RGS4 pot inactive, MrgX1 PAM inactive, RGS4 block inactive, MrgX1 ag 29, MrgX1 antag inactive, MrgX1 ag confirm 175%, HEK293 Ca flux inactive, HEK293 Ca counter inactive and HEK293 Ca cntr2 inactive.
For O=[N+]([O-])c1cc(S(=O)(=O)NCCN2CCOCC2)ccc1Cl the results were RGS4 pot inactive, MrgX1 PAM inactive, RGS4 block inactive, MrgX1 ag inactive and MrgX1 antag inactive.
`CSc1ccccc1NC(=O)C1=COCCO1` gave RGS4 pot inactive, MrgX1 PAM inactive, RGS4 block inactive, MrgX1 ag inactive and MrgX1 antag inactive.
